Common to all, as to assay type: functional, cell-based
The subject of one experiment is MCF7. Description: Cytotoxicity against human MCF7 cells assessed as inhibition of cell proliferation after 72 hrs by SRB assay. The settings on record: MCF7, 72 h. An outline of the steps: (§1)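 Sulforhodamine B (SRB) read-out of proliferation inhibition. Cells (A549 lung adenocarcinoma; MCF-7 breast cancer) were seeded 24 h before treatment, then exposed continuously to a range of compound concentrations for 72 h. Inhibition rates were derived from the SRB signal. Adriamycin served as the positive control.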
(Sulforhodamine B stains cellular protein and so reports cell mass.)

Another experiment relates to A549. Put plainly: Cytotoxicity against human A549 cells assessed as inhibition of cell proliferation after 72 hrs by SRB assay. To be noted: A549, 72 h. The procedure, abridged: as §1
A further experiment has as its system HL-60. Put plainly: Cytotoxicity against human HL60 cells assessed as inhibition of cell proliferation after 72 hrs by MTT assay. The settings on record: HL-60, 72 h. The procedure, abridged:
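HL-60 promyelocytic leukemia cells were plated 24 h ahead, then exposed continuously to varying compound concentrations for 72 h. Proliferation inhibition was determined by MTT assay. Adriamycin served as the positive control.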

By IC50 is commonly meant the concentration that gives 50% inhibition.

Structures can show the parent of a compound that is named as a salt.

Take `C[C@H]1[C@@H]2CC[C@@H]1[C@@H](OC(=O)c1ccccc1)/C=C/C=C/C(=O)O[C@H]1[C@@H](C)C[C@@H]3[C@]1(O)[C@H](O)[C@@]1(CO)O[C@H]1[C@H]1[C@H]4OC5(c6ccccc6)O[C@@H]([C@@H](C)[C@@]13O5)[C@@]4(O)[C@](C)(O)C2` [REDIOCIDE C]: the IC50 with MCF7, with A549 and in the experiment with HL-60 was greater than 10 µM each time.
As to `C[C@H]1[C@@H]2CC[C@@H]1[C@H](OC(=O)c1ccccc1)/C=C/C=C/C(=O)O[C@H]1[C@@H](C)C[C@@H]3[C@]1(O)[C@H](O)[C@@]1(CO)O[C@H]1[C@H]1[C@H]4OC5(c6ccccc6)O[C@@H]([C@@H](C)[C@@]13O5)[C@@]4(O)[C@](C)(O)C2` [TRIGONOSIN E], the IC50 in the experiment with MCF7, with A549 and in the experiment on HL-60 was greater than 10 µM each time.
As to `C=C(C)[C@@]12OC3(c4ccccc4)O[C@@H]1[C@@H]1[C@@H]4O[C@]4(C)[C@@H](O)[C@@]4(O)[C@@H](C[C@H](C)[C@@H]4O)[C@@]1(O3)[C@H](C)[C@@H]2OC(=O)c1ccccc1` [TRIGONOSIN A], the IC50 in the experiment with MCF7, with A549 and in the experiment with HL-60 was greater than 10 µM in each case.
For `COc1cccc2c1C(=O)c1c(O)c3c(c(O)c1C2=O)C[C@@](O)(C(=O)CO)C[C@@H]3O[C@H]1C[C@H](N)[C@H](O)[C@H](C)O1` [DOXORUBICIN HYDROCHLORIDE], the values for the IC50 in the experiment on MCF7, in the experiment on A549 and in the experiment with HL-60 were 0.15 µM, 0.41 µM and 0.13 µM, respectively.
Taken in the same sequence, the figures for `C=C(C)[C@@]12OC3(c4ccccc4)O[C@@H]1[C@@H]1[C@@H]4O[C@]4(C)[C@@H](O)[C@]4(O)C(=O)C(C)=C[C@H]4[C@@]1(O3)[C@H](C)[C@@H]2OC(=O)c1ccccc1` [TRIGOXYPHIN A] were greater than 10 µM, greater than 10 µM and greater than 10 µM.
Taken in the same sequence, the figures for `C=C(C)[C@@]1(OC(=O)c2ccccc2)[C@H](OC(C)=O)[C@@H]2[C@H](OC(C)=O)[C@]3(C)O[C@@]4([C@@H]3O)[C@@H](O)[C@@H](C)C[C@H]4[C@@]2(O)[C@H](C)[C@@H]1OC(C)=O` [TRIGONOSIN D] were greater than 10 µM, greater than 10 µM and greater than 10 µM.
Taken in the same sequence, the figures for `CC(C)CC(=O)O[C@H]1/C=C/C=C/C(=O)O[C@H]2[C@@H](C)C[C@@H]3[C@]2(O)[C@H](O)[C@@]2(CO)O[C@H]2[C@H]2[C@H]4OC5(c6ccccc6)O[C@@H]([C@@H](C)[C@@]23O5)[C@@]4(O)[C@](C)(O)C[C@H]2CC[C@H]1[C@H]2C` [REDIOCIDE A] were greater than 10 µM, greater than 10 µM and greater than 10 µM.
Take `C=C(C)[C@@]12OC3(c4ccccc4)O[C@@H]1[C@@H]1[C@@H]4O[C@]4(CO)[C@@H](O)[C@@]4(O)[C@@H](C[C@H](C)[C@@H]4O)[C@@]1(O3)[C@H](C)[C@@H]2OC(=O)c1ccccc1` [TRIGONOSIN B]: the IC50 in the experiment on MCF7, with A549 and with HL-60 was greater than 10 µM throughout.
Take `C=C(C)[C@@]12OC3(c4ccccc4)O[C@@H]1[C@@H]1[C@H](O)[C@@](C)(O)[C@@H](O)[C@@]4(O)[C@@H](C[C@H](C)[C@@H]4O)[C@@]1(O3)[C@H](C)[C@@H]2OC(=O)c1ccccc1` [TRIGONOSIN C]: the IC50 in the experiment on MCF7, in the experiment with A549 and in the experiment on HL-60 was greater than 10 µM throughout.
Consider `C[C@H]1[C@@H]2CC[C@@H]1[C@@H](OC(=O)c1ccccc1)/C=C/C=C\C(=O)O[C@H]1[C@@H](C)C[C@@H]3[C@]1(O)[C@H](O)[C@@]1(CO)O[C@H]1[C@H]1[C@H]4OC5(c6ccccc6)O[C@@H]([C@@H](C)[C@@]13O5)[C@@]4(O)[C@](C)(O)C2` [TRIGONOSIN F], for which the IC50 in the experiment on MCF7, in the experiment on A549 and with HL-60 was greater than 10 µM each time.
Take `C=C(C)[C@@]12OC3(c4ccccc4)O[C@@H]1[C@@H]1[C@@H]4O[C@]4(C)[C@@H](O)[C@]4(O)C(=O)[C@@H](C)C[C@H]4[C@@]1(O3)[C@H](C)[C@@H]2OC(=O)c1ccccc1` [TRIGOXYPHIN B]: the IC50 in the experiment with MCF7, in the experiment on A549 and in the experiment with HL-60 was greater than 10 µM throughout.
